Results taken from publication PMC5131813 (Molecular Pain, 2016).

How the values were obtained:
CCI, SNL, CFA = details: cited from earlier work
[1] = system: AITC-induced licking/biting; details: cited from earlier work
[2] = system: SNL-induced tactile allodynia; test: SNL-induced tactile allodynia; format: in vivo; details: rat; 1 h and 2 h
Outline: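 Two weeks after spinal nerve ligation, rats on a metal mesh floor were tested with nine von Frey filaments at near-equal log intervals. Filaments were applied to the mid-plantar glabrous area of the injured paw, and the 50% withdrawal threshold was found by the up-down method. After a baseline reading, rats received oral vehicle, test compound (100 or 300 mg/kg) or gabapentin 200 mg/kg and were retested at 1 and 2 h. Thresholds were log-transformed before statistics.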

[3] = system: open field activity in rats; test: Open field activity; format: in vivo; details: rat open field, 60 min; for effect on total distance traveled vs vehicle: AMG0902 30-300 mg/kg, gabapentin 200 mg/kg p.o.
Outline: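 Male Sprague-Dawley rats (220–300 g) were kept on a reversed light cycle for ≥1 week and acclimated 1 h. Test compound (30, 100 or 300 mg/kg), vehicle or gabapentin 200 mg/kg p.o. (same vehicle) was given 1 h before the rat was placed in a 41×41×38 cm box with 32 photocells. Beam breaks, distance, time and stereotypic movements were logged per minute over 60 min.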

[4] = Plasma protein binding by ultracentrifugation; format: in vitro ADME; details: male, rat
Outline: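 Test compound at 5 µg/mL was incubated in male rat plasma for 15 min at 37 °C, then ultracentrifuged at 16,128 × g for 3 h at 37 °C. Samples were precipitated with acetonitrile containing internal standard, dried under nitrogen, reconstituted in methanol/water 50:50 and quantified by LC-MS/MS against calibration standards. The unbound fraction was taken as measured/nominal concentration.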

rat TRPV1 = rat TRPV1 (Rattus norvegicus, UniProt O35433); test: TRP channel selectivity, luminescence calcium assay in CHO cells; format: cell-based
Outline: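 A CHO line constitutively expressing rat TRPV1 plus aequorin was used without tetracycline induction. Cells were loaded for 2 h with 15 µM coelenterazine in pH 7.2 F12 containing 30 mM HEPES. Test compound was added 2.5 min before 0.5 µM capsaicin. Luminescence was recorded by a CCD-camera luminometer, and IC50 was derived by curve fitting.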

rTRPV3 = target: T1, rTRPV3 (Rattus norvegicus, UniProt Q4QYD9); test: TRP channel selectivity, luminescence calcium assay in CHO cells; format: cell-based
T1 sequence (Q4QYD9 1-791): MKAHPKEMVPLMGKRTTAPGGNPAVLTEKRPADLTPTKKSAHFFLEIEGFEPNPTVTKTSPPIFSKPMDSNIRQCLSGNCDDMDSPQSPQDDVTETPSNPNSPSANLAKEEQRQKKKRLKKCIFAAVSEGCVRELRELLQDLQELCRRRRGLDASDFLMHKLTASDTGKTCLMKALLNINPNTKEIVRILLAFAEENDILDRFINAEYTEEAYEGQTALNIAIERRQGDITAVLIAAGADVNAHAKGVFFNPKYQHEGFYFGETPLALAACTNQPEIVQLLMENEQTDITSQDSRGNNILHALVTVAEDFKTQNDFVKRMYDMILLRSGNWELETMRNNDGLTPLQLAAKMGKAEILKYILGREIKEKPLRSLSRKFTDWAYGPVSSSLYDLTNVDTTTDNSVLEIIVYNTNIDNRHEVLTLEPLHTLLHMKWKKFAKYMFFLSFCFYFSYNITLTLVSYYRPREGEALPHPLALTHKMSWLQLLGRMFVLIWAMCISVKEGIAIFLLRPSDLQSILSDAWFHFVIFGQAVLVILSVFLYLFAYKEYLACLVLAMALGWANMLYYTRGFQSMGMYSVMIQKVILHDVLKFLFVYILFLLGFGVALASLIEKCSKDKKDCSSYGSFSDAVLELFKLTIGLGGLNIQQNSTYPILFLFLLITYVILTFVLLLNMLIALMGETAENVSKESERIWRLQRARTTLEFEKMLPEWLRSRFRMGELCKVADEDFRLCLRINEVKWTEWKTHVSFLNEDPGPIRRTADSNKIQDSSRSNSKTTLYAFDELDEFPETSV
Outline: (§1)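 Tetracycline-inducible stable CHO lines co-expressing aequorin were induced with 0.5 µg/ml tetracycline 24 h before the assay. Cells were loaded for 2 h in pH 7.2 F12 with 30 mM HEPES and 15 µM coelenterazine. Test compound was added 2.5 min before agonist: 200 µM 2-APB for TRPV3, or 1 µM icilin or 12 °C cold buffer for TRPM8. Luminescence was read by CCD luminometer, and IC50 was fitted.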

[5] = Pharmacokinetics in plasma and brain; format: in vivo; details: Sprague-Dawley, rat
rat TRPA1 = rat TRPA1 (Rattus norvegicus, UniProt Q6RI86); test: Agonist-induced TRPA1 activation in stably expressing CHO cells; format: cell-based; details: for IC50: stably expressing CHO cells
TRPA1 [6] = target: T2, TRPA1 (Rattus norvegicus, UniProt Q6RI86); test: AITC-induced licking/flinching model; format: in vivo; details: po, read-out: Rat AITC PD model IC90
Outline: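 Rats dosed p.o. at 0.3, 1, 3 or 10 mg/kg, or vehicle (1% Tween80/2% HPMC/97% water/methanesulfonic acid, pH 2.2), 60 min before intraplantar AITC (30 µl, in 0.5% Tween 80/PBS). A blinded observer counted flinches and guard/licks >3 s for 1 min post-injection. Plasma levels were measured by LC-MS/MS. IC90 came from sigmoidal fit of individual response versus plasma concentration.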

rTRPM8 = rTRPM8 (Rattus norvegicus, UniProt Q8R455); test: TRP channel selectivity, luminescence calcium assay in CHO cells; format: cell-based
Outline: as §1

rTRPA1 = rTRPA1 (Rattus norvegicus, UniProt Q6RI86); test: rTRPA1 agonism assay; format: cell-based
[7] = system: CFA-induced hypersensitivity; test: CFA-induced decreased rearing in an open field assay; format: in vivo; details: rat; for rearing time: 23 h after CFA, 60 min, CFA vehicle 204 ± 25 s; for effect on CFA-induced reduction in rearing: naproxen sodium 3 mg/kg, AMG0902 up to 100 mg/kg
[8] = Unbound plasma exposure in pharmacodynamic and pain models; format: in vivo, rat
Outline: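 Rats in the pain models were dosed orally with test compound in 1% Tween80/2% HPMC/97% water/methanesulfonic acid pH 2.2. Plasma drug levels were measured by LC-MS/MS after protein precipitation, using a structurally similar internal standard and calibration standards serially diluted into blank plasma from a 1 mg/mL DMSO stock.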

mouse TRPA1 = mouse TRPA1 (Mus musculus, UniProt Q8BLA8); test: TRPA1 activation by AITC, antagonist assay; format: cell-based
human TRPA1 = human TRPA1 (Homo sapiens, UniProt O75762); test: TRPA1 activation by AITC, antagonist assay; format: cell-based; details: read-out: human TRPA1 activation by AITC IC90
hTRPV1 = hTRPV1 (Homo sapiens, UniProt Q8NER1); test: TRP channel selectivity, calcium assay; format: cell-based
hTRPV4 = hTRPV4 (Homo sapiens, UniProt Q9HBA0); test: TRP channel selectivity, luminescence calcium assay in CHO cells; format: cell-based
Outline: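 A tetracycline-inducible CHO line expressing human TRPV4 plus aequorin was induced with 0.5 µg/ml tetracycline 24 h before the assay. Cells were loaded for 2 h in pH 7.2 F12 containing 30 mM HEPES, 1 mM CaCl2, 0.3% BSA and 15 µM coelenterazine. Test compound was added 2.5 min before 1 µM 4α-PDD. Luminescence was read on a CCD-camera luminometer, and IC50 was calculated.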

TRPA1 [9] = target: T2, TRPA1; details: 1, 3, 10, and 30 mg/kg; cited from earlier work
[10] = system: 40 targets including GPCRs, ion channels, and kinases; test: CEREP selectivity profiling; format: binding
C-fibers = details: cited from earlier work

rat TRPA1, sequence (Q6RI86 whole entry): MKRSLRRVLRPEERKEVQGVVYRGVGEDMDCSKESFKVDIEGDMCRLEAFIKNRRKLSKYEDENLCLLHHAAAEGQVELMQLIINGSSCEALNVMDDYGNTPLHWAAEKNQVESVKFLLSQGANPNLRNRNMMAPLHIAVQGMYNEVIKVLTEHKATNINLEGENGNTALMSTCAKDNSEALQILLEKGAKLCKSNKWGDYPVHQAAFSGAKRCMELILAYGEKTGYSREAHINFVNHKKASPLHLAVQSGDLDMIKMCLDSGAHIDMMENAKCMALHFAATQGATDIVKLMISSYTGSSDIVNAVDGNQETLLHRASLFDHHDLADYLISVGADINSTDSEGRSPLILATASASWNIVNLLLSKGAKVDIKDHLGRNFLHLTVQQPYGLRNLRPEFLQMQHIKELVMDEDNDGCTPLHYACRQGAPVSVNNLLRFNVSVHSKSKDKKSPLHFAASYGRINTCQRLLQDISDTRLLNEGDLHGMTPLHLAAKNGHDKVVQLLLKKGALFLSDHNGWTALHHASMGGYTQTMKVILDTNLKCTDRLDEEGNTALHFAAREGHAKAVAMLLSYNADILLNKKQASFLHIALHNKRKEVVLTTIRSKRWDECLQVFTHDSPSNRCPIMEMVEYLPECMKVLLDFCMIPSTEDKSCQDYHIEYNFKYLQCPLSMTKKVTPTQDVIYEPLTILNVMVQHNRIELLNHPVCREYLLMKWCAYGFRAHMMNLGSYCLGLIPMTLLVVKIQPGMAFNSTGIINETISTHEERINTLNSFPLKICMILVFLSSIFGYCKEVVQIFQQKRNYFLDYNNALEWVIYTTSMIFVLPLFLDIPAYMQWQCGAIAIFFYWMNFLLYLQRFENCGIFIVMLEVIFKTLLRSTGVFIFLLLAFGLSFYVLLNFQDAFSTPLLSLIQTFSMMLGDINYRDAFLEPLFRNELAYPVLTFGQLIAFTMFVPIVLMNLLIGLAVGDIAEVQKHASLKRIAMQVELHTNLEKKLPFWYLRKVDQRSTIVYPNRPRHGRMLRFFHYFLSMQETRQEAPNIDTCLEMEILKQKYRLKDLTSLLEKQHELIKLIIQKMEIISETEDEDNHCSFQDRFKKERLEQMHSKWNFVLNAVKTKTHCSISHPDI
T2 sequence (Q6RI86 whole entry): as above
hTRPV1, sequence (Q8NER1 whole entry): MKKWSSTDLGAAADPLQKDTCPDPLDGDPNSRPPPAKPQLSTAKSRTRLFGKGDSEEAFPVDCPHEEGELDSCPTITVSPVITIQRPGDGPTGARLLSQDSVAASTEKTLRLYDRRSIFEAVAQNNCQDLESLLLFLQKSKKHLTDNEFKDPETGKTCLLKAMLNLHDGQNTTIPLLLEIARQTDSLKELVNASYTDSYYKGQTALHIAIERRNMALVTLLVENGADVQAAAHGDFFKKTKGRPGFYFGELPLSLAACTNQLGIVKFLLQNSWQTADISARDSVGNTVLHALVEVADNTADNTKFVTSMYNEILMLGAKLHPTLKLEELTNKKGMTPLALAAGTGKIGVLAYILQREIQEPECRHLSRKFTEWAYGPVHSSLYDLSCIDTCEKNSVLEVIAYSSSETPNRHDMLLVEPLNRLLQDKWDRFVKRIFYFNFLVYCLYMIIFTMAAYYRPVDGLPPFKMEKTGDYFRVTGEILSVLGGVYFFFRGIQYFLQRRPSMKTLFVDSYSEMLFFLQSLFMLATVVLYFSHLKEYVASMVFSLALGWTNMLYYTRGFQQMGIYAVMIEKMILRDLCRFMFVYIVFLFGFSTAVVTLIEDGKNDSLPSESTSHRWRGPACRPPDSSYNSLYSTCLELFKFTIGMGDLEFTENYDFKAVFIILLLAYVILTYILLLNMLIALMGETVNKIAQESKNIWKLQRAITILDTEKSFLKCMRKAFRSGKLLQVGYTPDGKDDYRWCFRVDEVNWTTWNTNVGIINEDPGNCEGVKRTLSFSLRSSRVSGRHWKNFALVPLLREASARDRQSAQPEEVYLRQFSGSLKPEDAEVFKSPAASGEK
rat TRPV1, sequence (O35433 whole entry): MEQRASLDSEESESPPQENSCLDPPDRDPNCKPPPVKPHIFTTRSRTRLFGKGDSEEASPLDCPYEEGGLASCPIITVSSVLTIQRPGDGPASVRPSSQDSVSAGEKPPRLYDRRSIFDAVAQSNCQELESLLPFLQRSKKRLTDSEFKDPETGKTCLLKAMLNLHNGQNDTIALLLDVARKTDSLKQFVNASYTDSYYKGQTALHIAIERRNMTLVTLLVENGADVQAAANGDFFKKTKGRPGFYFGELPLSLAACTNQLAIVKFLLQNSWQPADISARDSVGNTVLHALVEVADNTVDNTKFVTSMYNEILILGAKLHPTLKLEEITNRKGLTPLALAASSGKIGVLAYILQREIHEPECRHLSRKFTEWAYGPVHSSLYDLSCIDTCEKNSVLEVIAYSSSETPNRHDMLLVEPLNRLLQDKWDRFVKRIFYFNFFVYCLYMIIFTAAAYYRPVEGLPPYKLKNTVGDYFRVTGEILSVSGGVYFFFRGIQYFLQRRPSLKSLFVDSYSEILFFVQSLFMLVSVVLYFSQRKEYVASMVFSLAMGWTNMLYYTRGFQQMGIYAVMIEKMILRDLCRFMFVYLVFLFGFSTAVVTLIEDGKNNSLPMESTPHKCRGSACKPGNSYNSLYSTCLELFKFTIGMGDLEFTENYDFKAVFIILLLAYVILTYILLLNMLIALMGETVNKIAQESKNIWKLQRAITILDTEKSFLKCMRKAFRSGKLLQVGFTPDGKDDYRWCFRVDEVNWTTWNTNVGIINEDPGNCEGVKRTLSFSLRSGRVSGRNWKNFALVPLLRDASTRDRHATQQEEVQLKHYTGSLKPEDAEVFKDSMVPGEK
rTRPA1, sequence (Q6RI86 whole entry): as the sequence (Q6RI86 whole entry) above
rTRPM8, sequence (Q8R455 whole entry): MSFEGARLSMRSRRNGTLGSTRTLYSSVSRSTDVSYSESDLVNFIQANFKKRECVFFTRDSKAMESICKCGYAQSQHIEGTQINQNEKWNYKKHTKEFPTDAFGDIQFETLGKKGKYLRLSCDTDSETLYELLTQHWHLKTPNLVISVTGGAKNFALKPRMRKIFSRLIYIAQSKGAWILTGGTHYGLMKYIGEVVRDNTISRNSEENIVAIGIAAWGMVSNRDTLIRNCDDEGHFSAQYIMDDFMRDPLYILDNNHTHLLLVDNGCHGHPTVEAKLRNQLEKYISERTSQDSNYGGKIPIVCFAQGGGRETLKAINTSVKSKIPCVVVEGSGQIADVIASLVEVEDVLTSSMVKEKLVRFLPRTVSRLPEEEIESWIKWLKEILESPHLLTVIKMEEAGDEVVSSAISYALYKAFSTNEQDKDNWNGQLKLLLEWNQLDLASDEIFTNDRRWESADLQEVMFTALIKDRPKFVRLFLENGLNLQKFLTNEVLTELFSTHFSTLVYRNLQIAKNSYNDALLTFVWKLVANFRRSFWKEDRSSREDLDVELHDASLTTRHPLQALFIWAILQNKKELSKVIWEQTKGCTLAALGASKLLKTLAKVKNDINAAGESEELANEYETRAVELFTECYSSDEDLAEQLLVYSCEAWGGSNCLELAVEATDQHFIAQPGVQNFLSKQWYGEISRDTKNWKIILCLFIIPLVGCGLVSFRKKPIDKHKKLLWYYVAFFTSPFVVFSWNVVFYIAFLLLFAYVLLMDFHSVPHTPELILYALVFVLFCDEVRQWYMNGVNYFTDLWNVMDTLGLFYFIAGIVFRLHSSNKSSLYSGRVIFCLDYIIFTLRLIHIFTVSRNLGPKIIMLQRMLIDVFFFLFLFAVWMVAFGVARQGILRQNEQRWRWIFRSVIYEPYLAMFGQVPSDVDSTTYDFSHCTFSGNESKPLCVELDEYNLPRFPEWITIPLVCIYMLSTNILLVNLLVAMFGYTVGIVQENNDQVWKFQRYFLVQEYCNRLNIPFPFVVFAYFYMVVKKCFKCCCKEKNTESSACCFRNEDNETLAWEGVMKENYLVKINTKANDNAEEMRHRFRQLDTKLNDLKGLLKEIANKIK
hTRPV4, sequence (Q9HBA0 whole entry): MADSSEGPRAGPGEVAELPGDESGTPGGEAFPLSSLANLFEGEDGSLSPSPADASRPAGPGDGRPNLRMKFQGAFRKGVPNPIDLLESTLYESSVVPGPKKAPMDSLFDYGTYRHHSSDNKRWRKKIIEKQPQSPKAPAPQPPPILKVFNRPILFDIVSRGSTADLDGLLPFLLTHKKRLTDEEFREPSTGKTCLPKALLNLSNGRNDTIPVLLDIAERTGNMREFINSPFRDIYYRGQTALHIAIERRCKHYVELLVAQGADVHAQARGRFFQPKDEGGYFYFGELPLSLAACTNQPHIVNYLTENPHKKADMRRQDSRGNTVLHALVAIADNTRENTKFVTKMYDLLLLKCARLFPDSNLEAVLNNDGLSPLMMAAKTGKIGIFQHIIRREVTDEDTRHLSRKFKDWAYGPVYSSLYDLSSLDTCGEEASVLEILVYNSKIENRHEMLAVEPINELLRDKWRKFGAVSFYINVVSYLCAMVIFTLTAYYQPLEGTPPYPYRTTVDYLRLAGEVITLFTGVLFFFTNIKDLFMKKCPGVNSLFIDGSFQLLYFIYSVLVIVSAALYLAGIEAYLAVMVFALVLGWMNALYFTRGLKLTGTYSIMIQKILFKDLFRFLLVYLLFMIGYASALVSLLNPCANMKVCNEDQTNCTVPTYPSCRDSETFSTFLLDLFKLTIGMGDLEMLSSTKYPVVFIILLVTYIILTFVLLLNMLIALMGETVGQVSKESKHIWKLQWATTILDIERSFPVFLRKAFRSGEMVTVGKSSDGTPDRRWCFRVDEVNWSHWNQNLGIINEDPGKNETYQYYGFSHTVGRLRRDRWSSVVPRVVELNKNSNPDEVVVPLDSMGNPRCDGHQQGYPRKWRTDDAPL

CCC(=N\O)/C(C)=C/c1ccc(F)cc1 [A-967079]
Efficacy (CCI, SNL, CFA; CCI, SNL, CFA, MH, 62 mg/kg, p.o., ref Chen et al.[42]): ineffective | effect on von Frey-evoked tactile allodynia (CCI, SNL, CFA; CFA or SNL models): no effect | effect on AITC-induced licking/biting in vivo [1]: efficiently blocks

NCC1(CC(=O)O)CCCCC1 [gabapentin, reference compound]
effect on SNL-induced mechanical allodynia [2]: significantly reversed | effect on total distance traveled vs vehicle [3]: not significantly reduced

Cn1cnc2ncn(Cc3nc(CCc4ccc(Cl)cc4)no3)c(=O)c21 [AMG0902, 1-((3-(4-Chlorophenethyl)-1,2,4-oxadiazol-5-yl)methyl)-7-methyl-1H-purin-6(7H)-one]
fraction unbound at 15 min, 5 µg/mL [4]: 0.29 | IC50 (rat TRPV1): > 10 µM | effect on SNL-induced mechanical allodynia [2]: no significant effect | IC50 (rTRPV3): > 10 µM | Kp ([5]; brain): 0.2 | clearance ([5]; male, plasma, iv, 2 mg/kg): 41.7 mL/min/kg | IC90 (rat TRPA1; CHO, read-out: IC90 against rat TRPA1): 300 nM | IC50 (rat TRPA1; rTRPA1 (4-ONE) IC50, 35 µM 4-ONE): 585 ± 110 nM | IC50 (rat TRPA1; rTRPA1 (AITC) IC50, 80 µM AITC): 68 ± 38 nM | IC50 (rat TRPA1; rTRPA1 (Methylglyoxal) IC50, 2.74 mM methylglyoxal): 151 ± 5 nM | IC50 (rat TRPA1; rTRPA1 (Osmol) IC50, 100 mOsmol hypo-osmolarity): 9.7 ± 2 nM | IC90 (TRPA1 [6]): 1700 nM | IC50 (rTRPM8): > 10 µM | IC50 (rTRPA1): > 25 µM | rearing time ([7]; AMG0902 100 mg/kg p.o.): 264 ± 52 s | effect on CFA-induced reduction in rearing [7]: no significant reduction | mean unbound plasma concentration ([8]; CFA Randall Selitto model, 300 mg/kg p.o.): 35 ± 11 µM | mean unbound plasma concentration ([8]; CFA rearing model, 100 mg/kg p.o.): 6.1 ± 2.4 µM | mean unbound plasma concentration ([8]; SNL model, 300 mg/kg p.o.): 8.4 µM | mean Cu concentration (unbound plasma) ([8]; open field assay, 300 mg/kg p.o.): 12.6 ± 5.4 µM | IC50 (mouse TRPA1): 113 ± 77 nM | rearing time ([3]; 300 mg/kg p.o., 1 h before): 308 ± 67 s | total distance traveled ([3]; 300 mg/kg p.o., 1 h before): 7437 ± 900 cm | effect on total distance traveled vs vehicle [3]: no significant effect | IC90 (human TRPA1): 186 ± 18 nM | IC50 (hTRPV1): > 10 µM | IC50 (hTRPV4): > 10 µM | effect on AITC-induced licking/flinching (TRPA1 [9]): dose-dependent prevention | inhibition of specific ligand binding to each target ([10]; 40 targets profiled at CEREP): < 33% | IC50 ([10]; read-out: in vitro potency at 40 targets profiled at CEREP): > 10 µM

CC(C)c1ccc(NC(=O)Cn2cnc3c2c(=O)n(C)c(=O)n3C)cc1 [HC-030031]
effect on mechanically evoked action potential firing in C-fibers (C-fibers): reduced mechanically evoked action potential firing

COc1ccc2cc([C@H](C)C(=O)O)ccc2c1 [naproxen, reference compound]
rearing time ([7]; naproxen 3 mg/kg p.o.): 418 ± 49 cm | effect on CFA-induced reduction in rearing [7]: significant inhibition
